Experiments:
Acetylcholinesterase [1] = target: T1, Acetylcholinesterase (Rattus norvegicus, UniProt P37136); assay: Inhibition of Wistar rat brain AChE by Ellman colorimetric assay
T1 sequence (P37136 whole entry): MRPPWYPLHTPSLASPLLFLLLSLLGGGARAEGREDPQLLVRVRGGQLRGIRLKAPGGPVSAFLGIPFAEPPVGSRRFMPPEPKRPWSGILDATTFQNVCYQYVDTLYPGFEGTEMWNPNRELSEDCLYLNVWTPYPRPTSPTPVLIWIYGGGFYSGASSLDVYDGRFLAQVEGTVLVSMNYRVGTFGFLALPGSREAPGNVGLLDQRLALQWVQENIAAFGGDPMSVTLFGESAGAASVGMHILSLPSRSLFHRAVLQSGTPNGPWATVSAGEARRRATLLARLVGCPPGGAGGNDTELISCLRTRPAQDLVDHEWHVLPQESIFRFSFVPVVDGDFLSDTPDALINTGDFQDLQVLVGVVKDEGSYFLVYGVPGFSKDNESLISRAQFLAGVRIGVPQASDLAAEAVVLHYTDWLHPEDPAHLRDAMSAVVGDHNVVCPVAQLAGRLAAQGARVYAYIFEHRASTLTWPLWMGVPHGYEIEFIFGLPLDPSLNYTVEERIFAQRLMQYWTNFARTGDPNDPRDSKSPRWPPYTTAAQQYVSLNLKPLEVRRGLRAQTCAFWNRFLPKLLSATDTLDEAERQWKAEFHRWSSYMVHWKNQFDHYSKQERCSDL
Method in brief: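 Rat brain homogenate as the enzyme source. Ellman method with DTNB and 1.0 mM acetylthiocholine at 37 °C. Enzyme, buffer, DTNB and inhibitor were preincubated 10 min before substrate was added. Absorbance at 412 nm was read every 1 min for 10 min. Inhibitor range was 0–200 nM. IC50 is the concentration giving 50% inhibition; duplicate means.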

Acetylcholinesterase [2] = target: Acetylcholinesterase (Homo sapiens, UniProt P22303); assay: Inhibition of human serum AChE by Ellman colorimetric assay
Method in brief: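 Crude AChE was the supernatant of fresh volunteer blood mixed with 3.8% trisodium citrate (9:1) and spun at 3000 rpm, 0 °C, 20 min. Ellman assay with DTNB and 1.0 mM acetylthiocholine at 37 °C, after 10 min preincubation with inhibitor. A412 was followed over 10 min. Inhibitor range was 0–200 nM. IC50 is the 50% inhibition point; duplicate means.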

Acetylcholinesterase [3] = target: Acetylcholinesterase (Electrophorus electricus, UniProt O42275); assay: Inhibition of electric eel AChE by Ellman colorimetric assay
Method in brief: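 Electric eel AChE stock was kept frozen in 0.1 M KH2PO4 (pH 8). Assay used phosphate buffer pH 8.0, DTNB and 1.0 mM acetylthiocholine at 37 °C, after 10 min enzyme–inhibitor preincubation. A412 was read at 1-min intervals for 10 min. Inhibitor range was 0–200 nM. IC50 was taken at 50% inhibition; duplicates, mean reported.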

Chain of Acetylcholinesterase (Homo sapiens, UniProt P22303) (P22303 whole entry): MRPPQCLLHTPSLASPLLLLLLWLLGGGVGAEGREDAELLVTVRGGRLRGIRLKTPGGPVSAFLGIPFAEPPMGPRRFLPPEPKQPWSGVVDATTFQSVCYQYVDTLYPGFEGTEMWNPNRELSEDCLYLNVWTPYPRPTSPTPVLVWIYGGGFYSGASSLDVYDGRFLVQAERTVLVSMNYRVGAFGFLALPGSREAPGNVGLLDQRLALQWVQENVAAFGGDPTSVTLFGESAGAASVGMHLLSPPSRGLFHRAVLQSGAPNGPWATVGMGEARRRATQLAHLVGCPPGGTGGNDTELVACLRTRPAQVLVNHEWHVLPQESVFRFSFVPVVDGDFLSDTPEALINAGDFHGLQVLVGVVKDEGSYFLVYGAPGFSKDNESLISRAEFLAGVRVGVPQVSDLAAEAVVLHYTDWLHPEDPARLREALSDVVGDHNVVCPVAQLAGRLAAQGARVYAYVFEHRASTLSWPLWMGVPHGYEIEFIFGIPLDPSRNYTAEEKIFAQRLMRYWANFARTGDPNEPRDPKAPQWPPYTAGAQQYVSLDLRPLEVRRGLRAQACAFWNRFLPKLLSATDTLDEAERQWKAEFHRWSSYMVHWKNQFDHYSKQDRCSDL
Chain of Acetylcholinesterase (Electrophorus electricus, UniProt O42275) (O42275 whole entry): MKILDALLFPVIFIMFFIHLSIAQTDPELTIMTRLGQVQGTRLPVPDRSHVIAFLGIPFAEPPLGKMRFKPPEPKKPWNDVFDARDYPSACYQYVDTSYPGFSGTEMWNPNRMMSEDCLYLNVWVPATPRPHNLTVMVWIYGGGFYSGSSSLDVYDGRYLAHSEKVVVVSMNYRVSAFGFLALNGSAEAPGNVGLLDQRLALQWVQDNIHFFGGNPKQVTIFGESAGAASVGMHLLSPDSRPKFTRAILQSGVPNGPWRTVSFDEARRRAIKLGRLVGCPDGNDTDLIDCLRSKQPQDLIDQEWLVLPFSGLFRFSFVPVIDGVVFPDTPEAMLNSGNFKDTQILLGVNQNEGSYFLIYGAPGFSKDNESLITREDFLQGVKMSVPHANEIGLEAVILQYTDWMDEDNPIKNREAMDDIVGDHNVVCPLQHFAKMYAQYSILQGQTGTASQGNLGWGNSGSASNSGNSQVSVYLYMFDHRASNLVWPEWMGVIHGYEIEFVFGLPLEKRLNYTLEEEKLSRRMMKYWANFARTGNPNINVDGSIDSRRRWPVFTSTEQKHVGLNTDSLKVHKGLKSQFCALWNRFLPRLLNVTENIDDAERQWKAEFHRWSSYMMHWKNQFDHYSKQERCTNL

Structure (SMILES): CCCCC1=NC2(CCCC2)C(=O)N1Cc1ccc(-c2ccccc2C(=O)OC(C)(C)C)cc1
- IC50 (Acetylcholinesterase [1]): 271 nM
- IC50 (Acetylcholinesterase [2]): 269 nM
- IC50 (Acetylcholinesterase [3]): 277 nM

Structure (SMILES): CCCCC1=NC2(CCCC2)C(=O)N1Cc1ccc([N+](=O)[O-])cc1
- IC50 (Acetylcholinesterase [1]): 134 nM
- IC50 (Acetylcholinesterase [2]): 135 nM
- IC50 (Acetylcholinesterase [3]): 149 nM

Structure (SMILES): CCCCC1=NC2(CCCC2)C(=O)N1CCN1C(=O)c2ccccc2C1=O
- IC50 (Acetylcholinesterase [1]): 234 nM
- IC50 (Acetylcholinesterase [2]): 231 nM
- IC50 (Acetylcholinesterase [3]): 250 nM

Structure (SMILES): CCCCC1=NC2(CCCC2)C(=O)N1Cc1cc2c(cc1C)OCO2
- IC50 (Acetylcholinesterase [1]): 216 nM
- IC50 (Acetylcholinesterase [2]): 232 nM
- IC50 (Acetylcholinesterase [3]): 212 nM

Structure (SMILES): CCCCC1=NC2(CCCC2)C(=O)N1Cc1ccc(-c2ccccc2C(=O)OC)cc1
- IC50 (Acetylcholinesterase [1]): 243 nM
- IC50 (Acetylcholinesterase [2]): 241 nM
- IC50 (Acetylcholinesterase [3]): 236 nM

Structure (SMILES): CCCCC1=NC2(CCCC2)C(=O)N1Cc1ccc(-c2ccccc2C#N)cc1
- IC50 (Acetylcholinesterase [1]): 90 nM
- IC50 (Acetylcholinesterase [2]): 82.5 nM
- IC50 (Acetylcholinesterase [3]): 90 nM

Structure (SMILES): CCCCC1=NC2(CCCC2)C(=O)N1Cc1ccc(Br)cc1
- IC50 (Acetylcholinesterase [1]): 70 nM
- IC50 (Acetylcholinesterase [2]): 70 nM
- IC50 (Acetylcholinesterase [3]): 67.5 nM

Structure (SMILES): CCCCC1=NC2(CCCC2)C(=O)N1Cc1cc(OC)c(OC)cc1Br
- IC50 (Acetylcholinesterase [1]): 77.5 nM
- IC50 (Acetylcholinesterase [2]): 82.5 nM
- IC50 (Acetylcholinesterase [3]): 80 nM

Structure (SMILES): CCCCC1=NC2(CCCC2)C(=O)N1CC(=O)c1ccc(Cl)cc1
- IC50 (Acetylcholinesterase [1]): 280 nM
- IC50 (Acetylcholinesterase [2]): 286 nM
- IC50 (Acetylcholinesterase [3]): 280 nM

Structure (SMILES): CN(C)C(=O)Oc1cccc([N+](C)(C)C)c1 [NEOSTIGMINE BROMIDE]
- IC50 (Acetylcholinesterase [1]): 35 nM
- IC50 (Acetylcholinesterase [3]): 47.5 nM
